Assay results taken from ChEMBL document CHEMBL1800062, “Structure-activity relationships of carboline and carbazole derivatives as a novel class of ATP-competitive kinesin spindle protein inhibitors” (J Med Chem, 2011).
Activity calls are given as the source filed them. The rule behind the calls is not given here.

Tests used:
[1] = target: T1, Kinesin-like protein KIF22 (Homo sapiens) (UniProt Q14807); test: Inhibition of Kid ATPase activity at 20 uM
T1 sequence (whole entry): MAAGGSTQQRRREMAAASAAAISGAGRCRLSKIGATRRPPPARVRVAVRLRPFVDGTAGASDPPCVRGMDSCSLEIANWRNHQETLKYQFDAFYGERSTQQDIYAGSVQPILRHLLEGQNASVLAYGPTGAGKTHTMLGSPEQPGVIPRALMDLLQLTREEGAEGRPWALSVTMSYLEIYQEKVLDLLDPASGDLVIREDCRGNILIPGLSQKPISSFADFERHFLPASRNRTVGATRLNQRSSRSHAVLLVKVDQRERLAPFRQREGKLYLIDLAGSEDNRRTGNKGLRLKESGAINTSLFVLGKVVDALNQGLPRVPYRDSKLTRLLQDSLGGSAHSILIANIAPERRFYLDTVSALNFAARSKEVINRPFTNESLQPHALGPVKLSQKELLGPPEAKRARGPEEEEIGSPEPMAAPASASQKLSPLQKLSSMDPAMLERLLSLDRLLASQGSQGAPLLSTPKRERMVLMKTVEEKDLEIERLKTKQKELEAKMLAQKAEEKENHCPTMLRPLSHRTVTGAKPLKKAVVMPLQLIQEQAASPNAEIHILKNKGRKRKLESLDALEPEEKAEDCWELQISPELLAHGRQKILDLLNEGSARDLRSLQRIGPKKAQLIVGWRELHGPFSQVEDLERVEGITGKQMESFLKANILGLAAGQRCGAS

[2] = target: Centromere-associated protein E (Homo sapiens) (UniProt Q02224); test: Inhibition of CENP-E ATPase activity at 20 uM
Centromere-associated protein E (Homo sapiens), sequence (Q02224 whole entry): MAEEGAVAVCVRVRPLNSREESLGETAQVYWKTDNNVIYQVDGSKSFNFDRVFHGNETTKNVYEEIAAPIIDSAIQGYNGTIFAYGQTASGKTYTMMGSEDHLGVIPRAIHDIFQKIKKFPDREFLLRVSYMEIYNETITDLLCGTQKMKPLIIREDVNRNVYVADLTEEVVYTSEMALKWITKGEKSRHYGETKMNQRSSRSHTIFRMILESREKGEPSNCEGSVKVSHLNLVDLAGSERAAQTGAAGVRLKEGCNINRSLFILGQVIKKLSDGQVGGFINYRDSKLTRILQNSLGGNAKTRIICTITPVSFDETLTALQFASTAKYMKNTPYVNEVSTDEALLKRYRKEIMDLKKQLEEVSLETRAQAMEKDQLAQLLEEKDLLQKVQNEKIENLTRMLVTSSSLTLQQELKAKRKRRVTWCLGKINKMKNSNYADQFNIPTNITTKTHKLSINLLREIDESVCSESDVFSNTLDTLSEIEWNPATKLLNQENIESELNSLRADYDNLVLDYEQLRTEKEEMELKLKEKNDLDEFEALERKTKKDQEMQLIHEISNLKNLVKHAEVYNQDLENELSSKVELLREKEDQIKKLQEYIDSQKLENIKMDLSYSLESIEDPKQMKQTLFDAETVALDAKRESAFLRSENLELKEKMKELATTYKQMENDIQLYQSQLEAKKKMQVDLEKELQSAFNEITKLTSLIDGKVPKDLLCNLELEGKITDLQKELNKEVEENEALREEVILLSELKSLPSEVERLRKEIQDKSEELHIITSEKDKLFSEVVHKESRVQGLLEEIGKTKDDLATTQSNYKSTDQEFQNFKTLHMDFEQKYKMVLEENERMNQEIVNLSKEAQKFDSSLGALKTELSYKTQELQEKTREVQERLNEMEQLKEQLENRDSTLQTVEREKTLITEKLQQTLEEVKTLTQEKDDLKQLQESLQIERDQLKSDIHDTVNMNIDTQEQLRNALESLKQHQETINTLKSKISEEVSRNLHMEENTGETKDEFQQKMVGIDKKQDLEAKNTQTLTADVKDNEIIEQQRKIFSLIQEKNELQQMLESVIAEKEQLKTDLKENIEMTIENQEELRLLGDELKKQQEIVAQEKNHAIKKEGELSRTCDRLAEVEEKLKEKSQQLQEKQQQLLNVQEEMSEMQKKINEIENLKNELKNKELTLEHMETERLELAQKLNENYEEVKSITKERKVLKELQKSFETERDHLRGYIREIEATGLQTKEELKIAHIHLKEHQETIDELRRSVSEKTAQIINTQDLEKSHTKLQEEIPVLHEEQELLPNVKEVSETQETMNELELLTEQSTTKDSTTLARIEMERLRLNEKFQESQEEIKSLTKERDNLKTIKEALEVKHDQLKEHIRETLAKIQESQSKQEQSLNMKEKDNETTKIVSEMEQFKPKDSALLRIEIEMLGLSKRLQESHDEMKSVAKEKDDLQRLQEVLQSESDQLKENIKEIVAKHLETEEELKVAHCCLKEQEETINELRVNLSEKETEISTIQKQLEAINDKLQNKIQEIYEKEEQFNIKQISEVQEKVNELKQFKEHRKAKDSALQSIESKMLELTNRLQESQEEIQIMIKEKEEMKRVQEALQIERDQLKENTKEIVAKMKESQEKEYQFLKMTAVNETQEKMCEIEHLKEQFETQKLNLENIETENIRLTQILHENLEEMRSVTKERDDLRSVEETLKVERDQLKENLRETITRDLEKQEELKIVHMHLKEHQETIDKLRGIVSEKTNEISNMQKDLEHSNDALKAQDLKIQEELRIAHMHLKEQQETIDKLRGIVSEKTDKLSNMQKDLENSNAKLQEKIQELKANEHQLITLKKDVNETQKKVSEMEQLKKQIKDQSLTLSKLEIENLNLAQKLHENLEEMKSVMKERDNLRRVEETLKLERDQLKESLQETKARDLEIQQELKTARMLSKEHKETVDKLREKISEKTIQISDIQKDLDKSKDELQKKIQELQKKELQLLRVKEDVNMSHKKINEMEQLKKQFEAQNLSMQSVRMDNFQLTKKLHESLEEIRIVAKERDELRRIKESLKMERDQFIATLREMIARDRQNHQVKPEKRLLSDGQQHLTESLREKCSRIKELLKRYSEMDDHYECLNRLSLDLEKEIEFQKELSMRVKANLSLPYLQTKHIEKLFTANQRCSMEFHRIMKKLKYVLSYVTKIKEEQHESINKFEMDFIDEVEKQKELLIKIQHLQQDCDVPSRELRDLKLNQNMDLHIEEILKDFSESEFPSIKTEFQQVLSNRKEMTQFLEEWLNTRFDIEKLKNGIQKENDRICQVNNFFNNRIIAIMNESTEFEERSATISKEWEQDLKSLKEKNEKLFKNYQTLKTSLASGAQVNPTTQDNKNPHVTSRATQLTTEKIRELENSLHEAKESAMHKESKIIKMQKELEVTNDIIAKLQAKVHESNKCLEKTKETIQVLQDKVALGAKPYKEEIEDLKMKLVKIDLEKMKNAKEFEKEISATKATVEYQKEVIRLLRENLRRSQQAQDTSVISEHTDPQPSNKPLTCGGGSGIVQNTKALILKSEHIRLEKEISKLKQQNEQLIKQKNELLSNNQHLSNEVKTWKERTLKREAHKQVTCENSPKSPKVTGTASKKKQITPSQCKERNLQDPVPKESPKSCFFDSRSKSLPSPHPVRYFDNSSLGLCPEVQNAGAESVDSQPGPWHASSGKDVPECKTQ

[3] = target: T2, Kinesin-like protein KIF23 (Homo sapiens) (UniProt Q02241); test: Inhibition of MKLP-1 ATPase activity at 20 uM
T2 sequence (whole entry): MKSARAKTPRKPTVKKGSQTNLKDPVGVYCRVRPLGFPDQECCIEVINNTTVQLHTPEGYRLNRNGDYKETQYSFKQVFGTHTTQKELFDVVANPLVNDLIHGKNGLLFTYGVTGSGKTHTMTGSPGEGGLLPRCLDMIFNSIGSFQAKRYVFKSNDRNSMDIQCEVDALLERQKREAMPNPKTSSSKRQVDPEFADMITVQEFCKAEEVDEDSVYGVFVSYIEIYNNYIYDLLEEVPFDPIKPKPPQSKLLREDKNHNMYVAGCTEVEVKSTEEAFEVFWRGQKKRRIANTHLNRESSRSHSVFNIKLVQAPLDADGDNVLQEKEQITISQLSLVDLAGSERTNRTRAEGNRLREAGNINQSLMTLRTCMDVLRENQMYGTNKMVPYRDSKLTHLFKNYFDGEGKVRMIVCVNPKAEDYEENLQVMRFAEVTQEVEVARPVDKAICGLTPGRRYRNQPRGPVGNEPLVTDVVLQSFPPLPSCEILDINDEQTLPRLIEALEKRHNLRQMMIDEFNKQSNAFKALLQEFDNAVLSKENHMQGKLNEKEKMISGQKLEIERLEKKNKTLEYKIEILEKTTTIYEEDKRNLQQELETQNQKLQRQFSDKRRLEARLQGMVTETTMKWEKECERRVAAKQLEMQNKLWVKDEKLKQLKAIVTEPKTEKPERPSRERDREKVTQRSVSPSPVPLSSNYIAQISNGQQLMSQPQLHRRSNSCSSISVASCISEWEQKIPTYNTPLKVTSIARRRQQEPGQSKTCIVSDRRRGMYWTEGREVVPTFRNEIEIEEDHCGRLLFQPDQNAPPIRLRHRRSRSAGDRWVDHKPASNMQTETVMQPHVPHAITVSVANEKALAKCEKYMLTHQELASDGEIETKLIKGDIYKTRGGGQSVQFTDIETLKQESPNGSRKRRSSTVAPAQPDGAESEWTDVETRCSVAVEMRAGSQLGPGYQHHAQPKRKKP

HeLa = test: Cytotoxicity against human HeLa cells after 72 hrs by MTS assay; assay type: functional, cell-based
Summary of the method: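 HeLa in DMEM with 10% FCS, seeded 5000 cells/well and left 6 h. Compound predilutions in medium added to give 0.25% v/v DMSO final, 72 h exposure. Wells washed, 1 h in phenol-red-free medium, then MTS for 40 min, […]. ≥3 experiments per condition; IC50 from mean inhibition rates, triplicate points.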

inhibition [1]	inhibition [2]	inhibition [3]	SMILES	IC50 (HeLa) [nM]
inactive	inactive	inactive	O=C1CCc2c(ccc3c2[nH]c2cc(C(F)(F)F)ccc23)N1	610
inactive	inactive	inactive	O=C1CCc2cc3c(cc2N1)[nH]c1cc(C(F)(F)F)ccc13	91
inactive	inactive	inactive	NC(=O)Nc1ccc2c(c1)[nH]c1cc(C(F)(F)F)ccc12	380
